Data published in ChEMBL document CHEMBL4354869, “pH-Dependent Grafting of Cancer Cells with Antigenic Epitopes Promotes Selective Antibody-Mediated Cytotoxicity” (J Med Chem, 2020).
Calls of active or inactive are those of the source. The calls are words filed in the database; no cut-off is given here. Square brackets hold non-standard residues; d marks the D form. Peptide text beside a SMILES is read from it. * marks the point of attachment. Dnp = O=[N+]([O-])c1ccc(*)c([N+](=O)[O-])c1; Gla = N[C@@H](CC(C(=O)O)C(=O)O)C(=O)O; Aad = N[C@@H](CCCC(=O)O)C(=O)O

Assays:
MDA-MB-231 [1] = experiment: Induction of opsonization in human MDA-MB-231 cells assessed as increase in recruitment of anti-FITC antibody to cell surface at 1 uM measured after 5 to 10 mins at pH 6 to 7.4 by Alexa Fluor 647 conjugated anti-FITC antibody based flow cytometry; format: functional
Outline: (§1)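 Cells in suspension (350000 MDA-MB-231) given 1 μM pH-adjusted conjugate for 5 or 10 min at 37 °C, pH 7.4 or 6.0, washed, then Alexa Fluor 647 anti-FITC mouse mAb in PBS/10% FBS 30 min at 4 °C, PFA-fixed. Flow cytometry, ≥3000 events; fold over pH 7.4 antibody-only cells; mean ± SEM, n = 3.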

Lipid bilayer [2] = experiment: Binding affinity to POPC large unilamellar vesicle at 1:300 ratio measured after 30 mins at pH 5 to 7.4 by tryptophan fluorescence spectroscopic analysis
Outline: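 Peptide (7 μM final, from 20 μM stock in 5 mM sodium phosphate pH 8.0) with extruded 100 nm POPC LUVs at 1:300; pH set with HCl, 30 min RT before tryptophan emission spectra were recorded.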

MDA-MB-231 [3] = experiment: Induction of opsonization in human MDA-MB-231 cells assessed as increase in recruitment of anti-FITC antibody to cell surface at 1 uM measured after 5 to 10 mins at pH 6 by Alexa Fluor 647 conjugated anti-FITC antibody based flow cytometry relative to pH 7.4; format: functional; outline: as §1
Lipid bilayer [4] = experiment: Binding affinity to POPC large unilamellar vesicle at 1:300 ratio measured after 30 mins at pH 5 by circular dichroism spectroscopic analysis
Outline: (§2)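 Peptide (20 μM stock in 5 mM sodium phosphate pH 8.0; 7 μM final) mixed with POPC LUVs (extruded, 100 nm pores) at 1:300, pH lowered with HCl, 30 min RT. Far-UV CD 260–200 nm in 0.1 cm cuvette, ≥5 scans averaged, liposome spectrum subtracted; expressed as mean residue molar ellipticity.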

MDA-MB-231 [5] = experiment: Induction of opsonization in human MDA-MB-231 cells assessed as increase in recruitment of anti-DNP antibody to cell surface at 1 uM measured after 5 to 10 mins at pH 6 to 7.4 by AlexaFluor-488-conjugated anti-DNP antibody based flow cytometry; format: functional
Outline: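 Conjugate pre-incubated 1 h RT at 20 μM in 5 mM sodium phosphate pH 9.0, diluted, then pH adjusted with citrate buffer. MDA-MB-231 (350000 cells, suspension) exposed to 1 μM for 5 or 10 min, 37 °C, pH 7.4 or 6.0, washed, stained with 25 μg/mL anti-DNP-A488 30 min at 4 °C, PFA-fixed. Flow cytometry, ≥3000 events; fold over pH 7.4 antibody-only cells.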

Lipid bilayer [6] = experiment: Binding affinity to POPC large unilamellar vesicle at 1:300 ratio measured after 30 mins at pH 5 to 7.4 by circular dichroism spectroscopic analysis; outline: as §2
[7] = Drug internalization in human MDA-MB-231 cells assessed as increase in fluorescence at 1 uM measured after 30 mins at pH 6 to 7.4 in presence of FITC-labeled anti-human IgG by flow cytometric method; format: ADME, cell-based; settings: mda-mb-231, pH 6, 0.5 h
Outline: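 Control for specificity: MDA-MB-231 treated with 1 μM conjugate at pH 7.4 or 6.0 (5–10 min, 37 °C), washed, then incubated ± 25 μg/mL FITC anti-human IgG in PBS/10% FBS, 30 min at 4 °C, fixed, read by flow cytometry.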

Which results are given for `CC[C@H](C)[C@H](NC(=O)[C@@H]1CCCN1C(=O)[C@H](CC(N)=O)NC(=O)[C@H](CCC(N)=O)NC(=O)[C@H](CCC(=O)O)NC(=O)[C@H](CSC1CC(=O)N(CCC(=O)NOCCOCCOCCOCCOCCOCCOCCOCCOCCOCCOCCOCCC(=O)NCCCNC(=O)c2ccc(-c3c4ccc(=O)cc-4oc4cc(O)ccc34)c(C(=O)O)c2)C1=O)NCC(N)=O)C(=O)N[C@@H](Cc1ccc(O)cc1)C(=O)N[C@@H](Cc1c[nH]c2ccccc12)C(=O)N[C@@H](C)C(=O)N[C@@H](CCCNC(=N)N)C(=O)N[C@@H](Cc1ccc(O)cc1)C(=O)N[C@@H](C)C(=O)N[C@@H](CC(=O)O)C(=O)N[C@@H](Cc1c[nH]c2ccccc12)C(=O)N[C@@H](CC(C)C)C(=O)N[C@@H](Cc1ccccc1)C(=O)N[C@H](C(=O)N[C@H](C(=O)N1CCC[C@H]1C(=O)N[C@@H](CC(C)C)C(=O)N[C@@H](CC(C)C)C(=O)N[C@@H](CC(C)C)C(=O)N[C@@H](CC(C)C)C(=O)N[C@@H](CCC(=O)O)C(=O)N[C@@H](CC(C)C)C(=O)N[C@@H](C)C(=O)N[C@@H](CC(C)C)C(=O)N[C@@H](CC(C)C)C(=O)N[C@H](C(=O)N[C@@H](CC(=O)O)C(=O)N[C@@H](C)C(=O)N[C@@H](CC(=O)O)C(=O)N[C@@H](CCC(=O)O)C(=O)NCC(=O)N[C@H](C(=O)NCC(N)=O)[C@@H](C)O)C(C)C)[C@@H](C)O)[C@@H](C)O` (some centres undefined)?
Activity (MDA-MB-231 [1]): Active; Activity (Lipid bilayer [2]): Active; fold change (FC) (MDA-MB-231 [3]): 2.9

What does the source list for `CC[C@H](C)[C@H](NC(=O)[C@@H]1CCCN1C(=O)[C@H](CC(N)=O)NC(=O)[C@H](CCC(N)=O)NC(=O)[C@H](CCC(=O)O)NC(=O)[C@H](CSC1CC(=O)N(CCC(=O)NOCCOCCOCCOCCOCCOCCC(=O)NCCCNC(=O)c2ccc(-c3c4ccc(=O)cc-4oc4cc(O)ccc34)c(C(=O)O)c2)C1=O)NCC(N)=O)C(=O)N[C@@H](Cc1ccc(O)cc1)C(=O)N[C@@H](Cc1c[nH]c2ccccc12)C(=O)N[C@@H](C)C(=O)N[C@@H](CCCNC(=N)N)C(=O)N[C@@H](Cc1ccc(O)cc1)C(=O)N[C@@H](C)C(=O)N[C@@H](CC(=O)O)C(=O)N[C@@H](Cc1c[nH]c2ccccc12)C(=O)N[C@@H](CC(C)C)C(=O)N[C@@H](Cc1ccccc1)C(=O)N[C@H](C(=O)N[C@H](C(=O)N1CCC[C@H]1C(=O)N[C@@H](CC(C)C)C(=O)N[C@@H](CC(C)C)C(=O)N[C@@H](CC(C)C)C(=O)N[C@@H](CC(C)C)C(=O)N[C@@H](CC(=O)O)C(=O)N[C@@H](CC(C)C)C(=O)N[C@@H](C)C(=O)N[C@@H](CC(C)C)C(=O)N[C@@H](CC(C)C)C(=O)N[C@H](C(=O)N[C@@H](CC(=O)O)C(=O)N[C@@H](C)C(=O)N[C@@H](CC(=O)O)C(=O)N[C@@H](CCC(=O)O)C(=O)NCC(=O)N[C@H](C(=O)NCC(N)=O)[C@@H](C)O)C(C)C)[C@@H](C)O)[C@@H](C)O` (some centres undefined)?
Activity (MDA-MB-231 [1]): Active; Activity (Lipid bilayer [2]): Active

For `CC[C@H](C)[C@H](NC(=O)[C@@H]1CCCN1C(=O)[C@H](CC(N)=O)NC(=O)[C@H](CCC(N)=O)NC(=O)[C@H](CCC(=O)O)NC(=O)[C@H](CSC1CC(=O)N(CCC(=O)NOCCOCCOCCOCCOCCOCCOCCOCCOCCOCCOCCOCCOCCOCCOCCOCCOCCOCCOCCOCCOCCOCCOCCOCCC(=O)NCCCNC(=O)c2ccc(-c3c4ccc(=O)cc-4oc4cc(O)ccc34)c(C(=O)O)c2)C1=O)NCC(N)=O)C(=O)N[C@@H](Cc1ccc(O)cc1)C(=O)N[C@@H](Cc1c[nH]c2ccccc12)C(=O)N[C@@H](C)C(=O)N[C@@H](CCCNC(=N)N)C(=O)N[C@@H](Cc1ccc(O)cc1)C(=O)N[C@@H](C)C(=O)N[C@@H](CC(=O)O)C(=O)N[C@@H](Cc1c[nH]c2ccccc12)C(=O)N[C@@H](CC(C)C)C(=O)N[C@@H](Cc1ccccc1)C(=O)N[C@H](C(=O)N[C@H](C(=O)N1CCC[C@H]1C(=O)N[C@@H](CC(C)C)C(=O)N[C@@H](CC(C)C)C(=O)N[C@@H](CC(C)C)C(=O)N[C@@H](CC(C)C)C(=O)N[C@@H](CC(=O)O)C(=O)N[C@@H](CC(C)C)C(=O)N[C@@H](C)C(=O)N[C@@H](CC(C)C)C(=O)N[C@@H](CC(C)C)C(=O)N[C@H](C(=O)N[C@@H](CC(=O)O)C(=O)N[C@@H](C)C(=O)N[C@@H](CC(=O)O)C(=O)N[C@@H](CCC(=O)O)C(=O)NCC(=O)N[C@H](C(=O)NCC(N)=O)[C@@H](C)O)C(C)C)[C@@H](C)O)[C@@H](C)O` (some centres undefined), which Activity (MDA-MB-231 [1]) is on record?
Its Activity is “Active”.

What about the Activity (Lipid bilayer [4]) of the same compound?
Its Activity is “Active”.

And the Activity (Lipid bilayer [2])?
The Activity was “Active”.

What does the source list for `CC[C@H](C)[C@H](NC(=O)[C@@H]1CCCN1C(=O)[C@H](CC(N)=O)NC(=O)[C@H](CCC(N)=O)NC(=O)[C@H](CCC(=O)O)NC(=O)[C@@H](N)CCCCNc1ccc([N+](=O)[O-])cc1[N+](=O)[O-])C(=O)N[C@@H](Cc1ccc(O)cc1)C(=O)N[C@@H](Cc1c[nH]c2ccccc12)C(=O)N[C@@H](C)C(=O)N[C@@H](CCCNC(=N)N)C(=O)N[C@@H](Cc1ccc(O)cc1)C(=O)N[C@@H](C)C(=O)N[C@@H](CC(=O)O)C(=O)N[C@@H](Cc1c[nH]c2ccccc12)C(=O)N[C@@H](CC(C)C)C(=O)N[C@@H](Cc1ccccc1)C(=O)N[C@H](C(=O)N[C@H](C(=O)N1CCC[C@H]1C(=O)N[C@@H](CC(C)C)C(=O)N[C@@H](CC(C)C)C(=O)N[C@@H](CC(C)C)C(=O)N[C@@H](CC(C)C)C(=O)N[C@@H](CC(=O)O)C(=O)N[C@@H](CC(C)C)C(=O)N[C@@H](C)C(=O)N[C@@H](CC(C)C)C(=O)N[C@@H](CC(C)C)C(=O)N[C@H](C(=O)N[C@@H](CC(=O)O)C(=O)N[C@@H](C)C(=O)N[C@@H](CC(=O)O)C(=O)N[C@@H](CCC(=O)O)C(=O)NCC(=O)N[C@H](C(=O)NCC(N)=O)[C@@H](C)O)C(C)C)[C@@H](C)O)[C@@H](C)O` (H-K(Dnp)EQNPIYWARYADWLFTTPLLLLDLALLVDADEGTG-NH2)?
Activity (MDA-MB-231 [5]): Active; Activity (Lipid bilayer [6]): Active; Drug uptake [7]: Not Active

For `CC[C@H](C)[C@H](NC(=O)[C@@H]1CCCN1C(=O)[C@H](CC(N)=O)NC(=O)[C@H](CCC(N)=O)NC(=O)[C@H](CCC(=O)O)NC(=O)[C@@H](N)CCCCNc1ccc([N+](=O)[O-])cc1[N+](=O)[O-])C(=O)N[C@@H](Cc1ccc(O)cc1)C(=O)N[C@@H](Cc1c[nH]c2ccccc12)C(=O)N[C@@H](C)C(=O)N[C@@H](CCCNC(=N)N)C(=O)N[C@@H](Cc1ccc(O)cc1)C(=O)N[C@@H](C)C(=O)N[C@@H](CC(C(=O)O)C(=O)O)C(=O)N[C@@H](Cc1c[nH]c2ccccc12)C(=O)N[C@@H](CC(C)C)C(=O)N[C@@H](Cc1ccccc1)C(=O)N[C@H](C(=O)N[C@H](C(=O)N1CCC[C@H]1C(=O)N[C@@H](CC(C)C)C(=O)N[C@@H](CC(C)C)C(=O)N[C@@H](CC(C)C)C(=O)N[C@@H](CC(C)C)C(=O)N[C@@H](CCCC(=O)O)C(=O)N[C@@H](CC(C)C)C(=O)N[C@@H](C)C(=O)N[C@@H](CC(C)C)C(=O)N[C@@H](CC(C)C)C(=O)N[C@H](C(=O)N[C@@H](CC(=O)O)C(=O)N[C@@H](C)C(=O)N[C@@H](CC(=O)O)C(=O)N[C@@H](CCC(=O)O)C(=O)NCC(=O)N[C@H](C(=O)NCC(N)=O)[C@@H](C)O)C(C)C)[C@@H](C)O)[C@@H](C)O` (H-K(Dnp)EQNPIYWARYA[Gla]WLFTTPLLLL[Aad]LALLVDADEGTG-NH2), which Activity (MDA-MB-231 [5]) is on record?
Its Activity is “Active”.

And the Activity (Lipid bilayer [6])?
Its Activity is “Active”.

And the Drug uptake [7]?
The Drug uptake was “Not Active”.
